Source: PubChem BioAssay
Sampled rows, rich in hits. Any-hit rate of the full collection: about 11%.
SF1 activator: activates the human nuclear receptor SF-1 | 65,000 tested, 1.9% active | CHO-K1 Gal4-SF-1 LBD luciferase reporter; % increase over DMSO SF-1-specific signal | Q13285 | activation, % at 10 µM;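 active = activation above the mean activation of all tested compounds plus 3 SD, cut at about 50% in these data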
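Assay system: CHO-K1 cells co-transfected with Gal4 DBD–human SF-1 LBD, 5xGal4 luciferase reporter / Input: 4,000 cells per well / Incubation: 20 h compound exposure at 37 °C after 1 h cell settling / Detection: SteadyLite luciferase luminescence / Control set: DMSO negative control and −SF1 background wells / Replication: one test per compound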
Htt clearance: mutant huntingtin protein clearance | HeLa Exon1htt(103Q)mCFP, aggregate imaging; zero = plate's median compound well | inhibition, % at 1.5 µM | 47,000 tested, 0.42% active | AID 853;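 active = inhibition of aggregate fluorescence above about 70%, also judged a hit by eye on the cell image, limit read from the data, passing the limit was not always enough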;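 also: cells exposed to compound for three days before fixation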
RORa activator: RORA (human) activation. P35398. CHO-K1 Gal4-RORA LBD luciferase reporter, luminescence; percent increase over mock-subtracted basal signal. activation, % at 10 µM. 65,000 tested, 1.5% active;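 active = activation above the mean of all tested compounds plus 3 SD, cut at about 49% in these data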;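 also: 0% = DMSO-treated RORA cells and 100% = added signal equal to DMSO minus mock-transfected cells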
D1 allo mod: D1 dopamine receptor (human) allosteric modulation; HEK293 D1, CRE-luciferase, dopamine EC30 potentiation; actives deviate in either direction; B-score at 10 µM; 58,000 tested, 5.9% active;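 active = luminescence count or its row- and column-corrected plate score outside the 99.7% band of the plate's sample wells, on either side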
M1 agonist: agonists of M1 muscarinic receptor; CHO-M1 cells, Fluo-4 calcium fluorescence, agonist mode; active compounds read high; B-score at 10 µM; 64,000 tested, 3% active;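 active = fluorescence rise, raw or as B-score row- and column-corrected plate score, outside the 99.7% band of its plate's samples, either direction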
M1 antag: blocks the rat M1 muscarinic receptor response to acetylcholine; P08482; CHO-M1 cells, Fluo-4 calcium, ACh EC80 antagonist mode; active compounds read low; B-score at 10 µM; 64,000 tested, 3.4% active; AID 628;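 active = calcium fluorescence response, raw or row-and-column corrected B-score, differing from the plate sample mean either way at a set confidence level, mostly lower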
Target sequence (P08482 whole entry, looked up): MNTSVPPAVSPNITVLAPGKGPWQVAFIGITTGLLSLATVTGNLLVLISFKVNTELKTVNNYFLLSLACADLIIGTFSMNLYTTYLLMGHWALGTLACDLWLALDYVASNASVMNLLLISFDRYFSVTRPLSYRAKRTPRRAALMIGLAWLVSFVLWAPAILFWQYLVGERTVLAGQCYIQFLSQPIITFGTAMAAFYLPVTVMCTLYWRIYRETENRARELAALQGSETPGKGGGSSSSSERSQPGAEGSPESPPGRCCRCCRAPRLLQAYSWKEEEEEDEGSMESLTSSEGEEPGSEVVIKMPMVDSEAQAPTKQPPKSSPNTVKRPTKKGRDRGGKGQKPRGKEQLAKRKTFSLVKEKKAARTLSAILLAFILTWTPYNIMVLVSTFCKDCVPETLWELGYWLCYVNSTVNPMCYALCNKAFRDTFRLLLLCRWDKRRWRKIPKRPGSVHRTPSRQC
M1 antag confirm: M1 muscarinic receptor (rat) antagonism, confirmed. shares compounds with M1 antag. CHO-M1 cells, Fluo-4 calcium, ACh EC80 antagonism; active compounds read low. calcium response (max-min fluorescence) at 10 µM. 1,700 tested, 43% active;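 active = calcium response below the same-plate mean of wells given acetylcholine alone at its 80%-effect dose, minus 3 SD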;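 also: raw fluorescence intensity difference in arbitrary instrument units and not normalized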
mGluR4 antag: acts on human mGluR4 in M1 antagonist selectivity test; shares compounds with M1 antag; CHO-mGluR4 calcium flux, Fluo-4 fluorescence, glutamate EC80; active compounds read low; fluorescence response (max-min) at 10 µM; 1,700 tested, 0.9% active;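 active = fluorescence response below the plate's average for near-maximal glutamate wells, less 3 SD of those wells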;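 also: raw unnormalized fluorescence span taken in the window right after glutamate addition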
An asterisk follows results filed as active.

For O=C(NCN1C(=O)C2C3C=CC(C3)C2C1=O)Nc1nccs1 (stereo unspecified) the results were SF1 activator -6, Htt clearance -42, RORa activator -4, D1 allo mod -0.67, M1 agonist -0.055 and M1 antag 0.15.
`CCCCc1c(C)nn(-c2nnc3c4ccccc4n(CC)c3n2)c1C` gave SF1 activator -12, Htt clearance -18, RORa activator 2, D1 allo mod -1.4, M1 agonist -0.33, M1 antag -2.7*, M1 antag confirm 591 and mGluR4 antag 186.
Screening O=C(O)CCN1C(=O)C(=C2CCCCCC2)SC1=S returned SF1 activator -1, RORa activator -30, D1 allo mod -0.72, M1 agonist 0.0022 and M1 antag -0.029.
For Cc1cc(C)c(NC(=O)CSc2nnc(-c3ccncc3)n2Cc2ccco2)c(Cl)c1 the results were SF1 activator 0, Htt clearance -32, RORa activator 0, D1 allo mod 0.0025, M1 agonist 0.031 and M1 antag -0.36.
CC(C)Cc1nnc(NC(=O)CSc2ncn[nH]2)s1 was read as SF1 activator 1, Htt clearance 44, RORa activator 5 and D1 allo mod 0.22.
`CCOC(=O)NC(Nc1sc2c(c1C(=O)OC)CCN(C)C2)(C(F)(F)F)C(F)(F)F` gave SF1 activator -4, Htt clearance -52, RORa activator -18, D1 allo mod -0.7, M1 agonist 0.76, M1 antag -1.4*, M1 antag confirm 443 and mGluR4 antag 217.
CC(=O)C1C(c2ccc(F)c(F)c2)NC(=O)NC1(O)C(F)(F)F (stereo unspecified) was read as SF1 activator 2, RORa activator 26, D1 allo mod -0.12, M1 agonist 0.32 and M1 antag -0.1.
Screening Cc1cc(C)n(C(=O)c2cc3ccccc3c(=O)o2)n1 returned SF1 activator -2, Htt clearance -3, RORa activator -8, D1 allo mod 0.86, M1 agonist 0.18, M1 antag -5.1*, M1 antag confirm 662 and mGluR4 antag 250.
For O=C(CCn1nc(-c2ccccc2)c2ccccc2c1=O)NCC1CCCO1 (stereo unspecified) the results were SF1 activator 1, Htt clearance 33, RORa activator -14, D1 allo mod 1.2, M1 agonist 0.67 and M1 antag 0.33.
For Cc1ccc(N(CC(=O)Nc2ccc3c(c2)OCCO3)S(=O)(=O)c2c(C)n[nH]c2C)cc1 the results were SF1 activator -12, RORa activator -1, D1 allo mod -0.32, M1 agonist 0.49 and M1 antag 0.42.
Screening CC1(C)NC(=O)N(CNc2cc(Cl)ccc2Cl)C1=O returned SF1 activator -12, Htt clearance 61, RORa activator -15, D1 allo mod -1.2, M1 agonist 0.19 and M1 antag 0.12.
`CS(=O)(=O)c1ccc2nc(NC(=O)CN3CCN(Cc4ccccc4)CC3)sc2c1` gave SF1 activator 8, Htt clearance -69, RORa activator -13, D1 allo mod -0.87, M1 agonist -0.79, M1 antag -2.5*, M1 antag confirm 567 and mGluR4 antag 232.
For Cc1onc(-c2ccccc2)c1C(=O)Nc1sc2c(c1C#N)CCC2 the results were SF1 activator 24, RORa activator 16, D1 allo mod 0.29, M1 agonist -0.047 and M1 antag -0.57.
CC(=O)c1c(C)[nH]c(C(=O)OCC(=O)Nc2ncc(Cl)c(C)c2Cl)c1C was read as SF1 activator -4, RORa activator 4, D1 allo mod 1.1, M1 agonist -0.19, M1 antag -15*, M1 antag confirm 567 and mGluR4 antag 234.
Screening Cn1c(C(=O)NCCN2CCN(Cc3ccccc3)CC2)cc2c(=O)n(C)c3ccccc3c21 returned SF1 activator -2, RORa activator 28, D1 allo mod -0.54, M1 agonist 0.043, M1 antag -6.9*, M1 antag confirm 288* and mGluR4 antag 263.
For O=C(CN1CCC(NC(=O)Nc2ccccc2-c2ccccc2)CC1)NCc1ccco1 the results were SF1 activator 2, RORa activator 5, D1 allo mod 0.12, M1 agonist -1.4, M1 antag -4*, M1 antag confirm 215* and mGluR4 antag 197.
